Our source for the inhibition and residual activity values is ChEMBL document CHEMBL5696442, “Discovery of type II inhibitors of TGFβ-activated kinase 1 (TAK1) and mitogen-activated protein kinase kinase kinase kinase 2 (MAP4K2)” (J Med Chem, 2015).

Test [1] addresses 5'-AMP-activated protein kinase catalytic subunit alpha-2 (Homo sapiens) (UniProt P54646). The test can be described thus: Inhibition of AMPK-alpha2 (unknown origin) at 1 uM by Ambit Kinomescan binding assay relative to control.
Test [2] concerns the target T1, Interleukin-1 receptor-associated kinase 4 (Homo sapiens) (UniProt Q9NWZ3).
T1 sequence (whole entry): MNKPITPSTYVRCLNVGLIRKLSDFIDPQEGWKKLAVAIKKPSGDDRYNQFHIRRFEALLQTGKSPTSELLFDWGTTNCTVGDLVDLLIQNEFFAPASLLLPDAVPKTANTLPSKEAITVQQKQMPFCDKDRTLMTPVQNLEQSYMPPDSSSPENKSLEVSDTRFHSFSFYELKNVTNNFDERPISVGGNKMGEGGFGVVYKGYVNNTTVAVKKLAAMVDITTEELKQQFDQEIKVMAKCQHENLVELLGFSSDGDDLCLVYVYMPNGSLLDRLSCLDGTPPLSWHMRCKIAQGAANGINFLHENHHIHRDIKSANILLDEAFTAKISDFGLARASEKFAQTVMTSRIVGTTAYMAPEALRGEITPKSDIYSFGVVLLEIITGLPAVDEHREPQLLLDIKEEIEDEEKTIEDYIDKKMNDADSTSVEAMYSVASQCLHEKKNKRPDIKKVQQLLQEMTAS
As to the kind of experiment: Inhibition of IRAK4 (unknown origin) at 1 uM by Ambit Kinomescan binding assay relative to control.

For test [3], the target named is Serine/threonine-protein kinase 16 (Homo sapiens) (UniProt O75716). The test can be described thus: Inhibition of STK16 (unknown origin) at 1 uM by Ambit Kinomescan binding assay relative to control.
Test [4] concerns the target Ribosomal protein S6 kinase alpha-3 (Homo sapiens) (UniProt P51812). The test can be described thus: Inhibition of RSK2 domain1 ACT labeling site in human A-375 cells at 5 uM by KiNativ Profiling analysis relative to control. It counts as cell-based. In a few lines:
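Live A375 melanoma cells treated with compound at 5 or 0.5 μM, then lysed. Lysate kinases were labeled with a lysine-reactive ATP or ADP-biotin probe. Inhibition was read as protection of labeling sites from the probe.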

Test [5] deals with Maternal embryonic leucine zipper kinase (Homo sapiens) (UniProt Q14680). The test can be described thus: Inhibition of MELK Lys2 labeling site in human A-375 cells at 0.5 uM by KiNativ Profiling analysis relative to control. It counts as cell-based.
Test [6] has as its target Serine/threonine-protein kinase 38-like (Homo sapiens) (UniProt Q9Y2H1). The test can be described thus: Inhibition of NDR2 Lys2 labeling site in human A-375 cells at 0.5 uM by KiNativ Profiling analysis relative to control. It counts as cell-based.
In test [7] the test system is Mast/stem cell growth factor receptor Kit (Homo sapiens), P10721 [V559D]. As to the kind of experiment: Inhibition of KIT V559D mutant (unknown origin) at 1 uM by Ambit Kinomescan binding assay relative to control; values are per cent of control.
Test [8] concerns the target Serine/threonine-protein kinase 4 (Homo sapiens) (UniProt Q13043). As to the kind of experiment: Inhibition of MST1 Lys1 labeling site harbouring ETGQIVAIKQVPVESDLQEIIK in human A-375 cells at 0.5 uM by KiNativ Profiling analysis relative to control.
Test [9] addresses Calcium/calmodulin-dependent protein kinase type II subunit delta (Homo sapiens) (UniProt Q13557). The test can be described thus: Inhibition of CAMK2D (unknown origin) at 10 uM by Ambit Kinomescan binding assay.
Test [10] concerns the target Serine/threonine-protein kinase N2 (Homo sapiens) (UniProt Q16513). As to the kind of experiment: Inhibition of PKN2 (unknown origin) at 10 uM by Ambit Kinomescan binding assay.
Test [11] concerns the target Protein kinase C epsilon type (Homo sapiens) (UniProt Q02156). As to the kind of experiment: Inhibition of PRKCE (unknown origin) at 10 uM by Ambit Kinomescan binding assay relative to control.
For test [12], the target named is T2, Serine/threonine-protein kinase Chk1 (Homo sapiens) (UniProt O14757).
T2 sequence (whole entry): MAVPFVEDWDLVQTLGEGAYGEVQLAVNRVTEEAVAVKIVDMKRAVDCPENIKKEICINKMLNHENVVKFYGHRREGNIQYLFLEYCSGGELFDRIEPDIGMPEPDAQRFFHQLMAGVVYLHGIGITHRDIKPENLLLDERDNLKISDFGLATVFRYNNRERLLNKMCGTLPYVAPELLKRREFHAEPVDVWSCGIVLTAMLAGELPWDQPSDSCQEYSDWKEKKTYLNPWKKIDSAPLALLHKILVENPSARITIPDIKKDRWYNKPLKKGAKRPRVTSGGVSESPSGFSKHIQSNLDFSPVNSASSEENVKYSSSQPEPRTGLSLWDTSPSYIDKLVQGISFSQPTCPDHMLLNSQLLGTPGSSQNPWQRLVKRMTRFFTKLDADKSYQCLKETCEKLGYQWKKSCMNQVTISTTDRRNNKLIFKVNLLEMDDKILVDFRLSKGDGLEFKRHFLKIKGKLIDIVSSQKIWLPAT
The test can be described thus: Inhibition of CHK1 in human Huh-7 cells at 1 uM by KiNativ Profiling analysis relative to control. It counts as cell-based.

Test [13] deals with T3, Serine/threonine-protein kinase Sgk3 (Homo sapiens) (UniProt Q96BR1).
T3 sequence (whole entry): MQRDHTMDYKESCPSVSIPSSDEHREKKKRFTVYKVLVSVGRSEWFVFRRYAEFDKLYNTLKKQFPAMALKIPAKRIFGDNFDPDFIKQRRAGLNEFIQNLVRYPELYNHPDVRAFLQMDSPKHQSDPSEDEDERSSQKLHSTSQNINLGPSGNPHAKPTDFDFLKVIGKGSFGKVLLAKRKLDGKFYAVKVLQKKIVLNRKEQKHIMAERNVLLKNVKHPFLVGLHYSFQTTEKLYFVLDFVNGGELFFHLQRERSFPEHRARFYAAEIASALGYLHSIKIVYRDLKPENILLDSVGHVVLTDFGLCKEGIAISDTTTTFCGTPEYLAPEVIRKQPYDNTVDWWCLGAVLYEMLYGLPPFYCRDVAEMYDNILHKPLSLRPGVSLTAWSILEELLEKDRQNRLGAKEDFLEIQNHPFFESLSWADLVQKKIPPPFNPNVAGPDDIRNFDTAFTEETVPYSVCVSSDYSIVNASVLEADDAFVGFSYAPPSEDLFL
The test can be described thus: Inhibition of SGK3 K1 labeling site in human Huh-7 cells at 1 uM by KiNativ Profiling analysis relative to control. It counts as cell-based.

Test [14] deals with Serine/threonine-protein kinase 36 (Homo sapiens) (UniProt Q9NRP7). The test can be described thus: Inhibition of STK36 (unknown origin) at 10 uM by Ambit Kinomescan binding assay relative to control; values are per cent of control.
Test [15] concerns the target Serine/threonine-protein kinase Nek7 (Homo sapiens) (UniProt Q8TDX7). The test can be described thus: Inhibition of NEK7 Lys2 labeling site harbouring VMHRDIKPANVFITATGVVK in human Huh-7 cell lysate at 1 uM by KiNativ Profiling analysis relative to control. It counts as subcellular.
Test [16] addresses Myosin light chain kinase, smooth muscle (Homo sapiens) (UniProt Q15746). The test can be described thus: Inhibition of smMLCK Lys2 labeling site in human Huh-7 cells at 1 uM by KiNativ Profiling analysis relative to control. It counts as cell-based.

SMILES strings stand for the structures. Calls of active or inactive are those of the source. The rule behind the calls is not given here.

Maternal embryonic leucine zipper kinase (Homo sapiens), sequence (Q14680 whole entry, looked up): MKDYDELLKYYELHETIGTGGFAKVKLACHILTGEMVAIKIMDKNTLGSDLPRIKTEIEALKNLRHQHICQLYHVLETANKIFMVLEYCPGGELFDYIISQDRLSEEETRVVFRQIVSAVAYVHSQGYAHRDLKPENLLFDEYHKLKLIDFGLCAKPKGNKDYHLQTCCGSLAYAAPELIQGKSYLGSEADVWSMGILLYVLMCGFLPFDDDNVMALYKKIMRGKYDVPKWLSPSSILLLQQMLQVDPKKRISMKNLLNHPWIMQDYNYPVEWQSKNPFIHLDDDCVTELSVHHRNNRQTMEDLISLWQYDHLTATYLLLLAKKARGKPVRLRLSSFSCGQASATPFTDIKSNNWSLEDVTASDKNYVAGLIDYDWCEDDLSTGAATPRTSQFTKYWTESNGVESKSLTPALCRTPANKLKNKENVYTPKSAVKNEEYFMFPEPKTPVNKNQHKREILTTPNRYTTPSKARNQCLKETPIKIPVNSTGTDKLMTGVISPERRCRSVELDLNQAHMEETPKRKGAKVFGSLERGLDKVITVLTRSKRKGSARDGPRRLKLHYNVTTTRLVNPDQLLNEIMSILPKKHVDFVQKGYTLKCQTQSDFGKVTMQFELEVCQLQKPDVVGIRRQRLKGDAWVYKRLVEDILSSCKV
Protein kinase C epsilon type (Homo sapiens), sequence (Q02156 whole entry): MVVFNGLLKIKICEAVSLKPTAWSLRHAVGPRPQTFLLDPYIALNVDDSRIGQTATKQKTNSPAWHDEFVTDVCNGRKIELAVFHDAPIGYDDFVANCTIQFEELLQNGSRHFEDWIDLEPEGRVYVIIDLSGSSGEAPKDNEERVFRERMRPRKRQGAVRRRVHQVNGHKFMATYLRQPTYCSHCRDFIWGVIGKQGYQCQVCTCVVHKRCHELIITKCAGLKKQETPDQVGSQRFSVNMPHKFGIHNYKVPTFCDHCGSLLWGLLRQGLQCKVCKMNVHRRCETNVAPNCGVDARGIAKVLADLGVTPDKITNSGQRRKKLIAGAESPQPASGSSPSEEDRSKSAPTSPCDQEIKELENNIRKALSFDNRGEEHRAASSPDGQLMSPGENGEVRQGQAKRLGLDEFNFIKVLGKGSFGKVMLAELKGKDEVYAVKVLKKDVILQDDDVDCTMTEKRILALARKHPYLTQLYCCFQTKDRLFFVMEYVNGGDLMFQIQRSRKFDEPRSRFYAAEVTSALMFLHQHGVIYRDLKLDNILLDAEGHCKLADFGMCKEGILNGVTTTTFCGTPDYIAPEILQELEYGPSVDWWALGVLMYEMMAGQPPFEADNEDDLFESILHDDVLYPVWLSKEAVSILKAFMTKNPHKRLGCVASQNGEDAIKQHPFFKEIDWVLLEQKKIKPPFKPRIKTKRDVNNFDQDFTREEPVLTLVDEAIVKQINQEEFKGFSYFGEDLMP
Serine/threonine-protein kinase N2 (Homo sapiens), sequence (Q16513 whole entry, looked up): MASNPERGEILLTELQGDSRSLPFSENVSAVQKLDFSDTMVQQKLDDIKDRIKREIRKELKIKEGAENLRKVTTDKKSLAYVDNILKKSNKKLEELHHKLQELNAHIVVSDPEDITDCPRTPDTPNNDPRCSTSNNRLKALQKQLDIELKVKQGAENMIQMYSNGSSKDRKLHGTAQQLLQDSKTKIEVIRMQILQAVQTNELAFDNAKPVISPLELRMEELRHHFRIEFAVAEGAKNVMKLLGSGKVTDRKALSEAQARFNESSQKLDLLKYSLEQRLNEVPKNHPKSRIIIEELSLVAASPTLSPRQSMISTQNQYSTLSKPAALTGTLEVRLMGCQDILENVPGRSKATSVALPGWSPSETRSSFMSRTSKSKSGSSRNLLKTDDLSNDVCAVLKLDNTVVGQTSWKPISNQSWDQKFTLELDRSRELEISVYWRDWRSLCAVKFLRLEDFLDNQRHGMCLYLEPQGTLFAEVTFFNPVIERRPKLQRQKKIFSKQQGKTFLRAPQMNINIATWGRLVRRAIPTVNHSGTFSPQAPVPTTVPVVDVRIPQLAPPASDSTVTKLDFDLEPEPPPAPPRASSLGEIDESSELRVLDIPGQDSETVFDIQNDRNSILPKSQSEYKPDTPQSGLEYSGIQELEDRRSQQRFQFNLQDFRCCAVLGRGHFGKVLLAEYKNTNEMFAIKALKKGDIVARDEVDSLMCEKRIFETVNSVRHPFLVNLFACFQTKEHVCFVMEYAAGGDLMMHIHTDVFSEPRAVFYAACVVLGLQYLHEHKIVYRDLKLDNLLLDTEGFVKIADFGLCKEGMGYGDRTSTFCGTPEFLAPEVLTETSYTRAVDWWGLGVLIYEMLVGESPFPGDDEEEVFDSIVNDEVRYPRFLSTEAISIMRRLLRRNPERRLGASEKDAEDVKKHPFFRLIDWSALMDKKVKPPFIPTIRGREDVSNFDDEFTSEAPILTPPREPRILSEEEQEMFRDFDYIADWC
Mast/stem cell growth factor receptor Kit (Homo sapiens), P10721 [V559D], sequence (P10721 whole entry V559D): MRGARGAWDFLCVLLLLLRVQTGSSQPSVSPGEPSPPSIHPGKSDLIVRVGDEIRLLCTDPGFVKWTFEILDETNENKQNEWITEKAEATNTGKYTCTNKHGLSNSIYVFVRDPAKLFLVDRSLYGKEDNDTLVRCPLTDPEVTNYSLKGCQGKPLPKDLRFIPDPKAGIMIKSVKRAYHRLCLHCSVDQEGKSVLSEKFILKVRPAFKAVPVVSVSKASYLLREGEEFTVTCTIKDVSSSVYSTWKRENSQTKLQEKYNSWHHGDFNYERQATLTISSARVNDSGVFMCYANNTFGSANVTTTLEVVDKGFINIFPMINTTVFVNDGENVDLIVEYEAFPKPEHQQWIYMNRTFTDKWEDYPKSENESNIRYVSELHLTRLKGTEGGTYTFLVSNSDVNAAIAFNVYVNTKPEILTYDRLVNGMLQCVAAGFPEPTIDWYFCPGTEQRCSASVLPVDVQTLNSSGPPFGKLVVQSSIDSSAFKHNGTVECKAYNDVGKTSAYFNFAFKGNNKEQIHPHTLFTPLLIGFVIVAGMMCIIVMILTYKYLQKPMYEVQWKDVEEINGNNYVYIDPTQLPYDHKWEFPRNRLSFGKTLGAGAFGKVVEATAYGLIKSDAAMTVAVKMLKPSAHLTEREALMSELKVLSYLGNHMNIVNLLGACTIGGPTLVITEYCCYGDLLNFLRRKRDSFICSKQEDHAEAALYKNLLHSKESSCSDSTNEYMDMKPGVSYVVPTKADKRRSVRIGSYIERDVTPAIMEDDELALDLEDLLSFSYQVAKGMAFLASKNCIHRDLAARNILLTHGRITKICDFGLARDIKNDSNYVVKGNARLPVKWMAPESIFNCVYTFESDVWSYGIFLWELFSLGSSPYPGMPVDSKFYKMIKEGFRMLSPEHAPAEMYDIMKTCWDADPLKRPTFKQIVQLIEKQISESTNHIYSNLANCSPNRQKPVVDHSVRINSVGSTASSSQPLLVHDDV
Ribosomal protein S6 kinase alpha-3 (Homo sapiens), sequence (P51812 whole entry, the tested form may be a part): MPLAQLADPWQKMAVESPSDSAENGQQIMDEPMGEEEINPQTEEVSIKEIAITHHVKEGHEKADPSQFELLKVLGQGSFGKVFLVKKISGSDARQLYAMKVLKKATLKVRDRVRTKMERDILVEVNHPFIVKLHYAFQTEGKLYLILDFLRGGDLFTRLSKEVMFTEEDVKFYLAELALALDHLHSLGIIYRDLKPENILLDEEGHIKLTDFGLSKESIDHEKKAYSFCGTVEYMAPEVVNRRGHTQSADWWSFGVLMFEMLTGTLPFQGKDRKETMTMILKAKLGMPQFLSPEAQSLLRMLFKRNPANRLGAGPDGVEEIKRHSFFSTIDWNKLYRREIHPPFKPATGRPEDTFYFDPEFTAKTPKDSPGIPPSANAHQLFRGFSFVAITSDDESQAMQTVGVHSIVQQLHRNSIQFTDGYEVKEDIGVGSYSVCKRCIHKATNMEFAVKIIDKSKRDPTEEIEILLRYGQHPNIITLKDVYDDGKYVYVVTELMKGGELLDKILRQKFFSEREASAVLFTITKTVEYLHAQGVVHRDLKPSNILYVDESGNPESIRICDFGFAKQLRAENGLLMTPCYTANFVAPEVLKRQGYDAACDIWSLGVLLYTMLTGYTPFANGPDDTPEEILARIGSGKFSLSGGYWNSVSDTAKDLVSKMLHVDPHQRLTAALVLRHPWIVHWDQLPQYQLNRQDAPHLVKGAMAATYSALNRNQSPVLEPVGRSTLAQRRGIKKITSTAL
Serine/threonine-protein kinase 16 (Homo sapiens), sequence (O75716 whole entry, the tested form may be a part): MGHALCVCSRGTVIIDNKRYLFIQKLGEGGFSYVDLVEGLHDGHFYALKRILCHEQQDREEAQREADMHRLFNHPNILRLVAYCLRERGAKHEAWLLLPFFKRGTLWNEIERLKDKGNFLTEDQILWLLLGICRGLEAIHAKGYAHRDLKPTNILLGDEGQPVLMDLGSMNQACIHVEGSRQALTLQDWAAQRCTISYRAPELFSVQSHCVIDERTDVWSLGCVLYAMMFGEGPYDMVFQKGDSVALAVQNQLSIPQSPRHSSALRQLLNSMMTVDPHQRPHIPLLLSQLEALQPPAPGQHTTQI
Serine/threonine-protein kinase Nek7 (Homo sapiens), sequence (Q8TDX7 whole entry, looked up): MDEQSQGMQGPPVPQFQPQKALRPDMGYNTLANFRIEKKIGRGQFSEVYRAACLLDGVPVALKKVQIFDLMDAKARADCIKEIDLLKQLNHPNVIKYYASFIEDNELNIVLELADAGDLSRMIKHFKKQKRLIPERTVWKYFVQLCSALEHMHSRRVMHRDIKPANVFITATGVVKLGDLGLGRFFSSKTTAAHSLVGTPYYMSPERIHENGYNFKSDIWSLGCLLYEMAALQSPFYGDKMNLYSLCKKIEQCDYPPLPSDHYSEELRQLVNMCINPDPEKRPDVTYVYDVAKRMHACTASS

As usually defined, the inhibition is the relative decrease from the control value, in per cent. The term residual activity denotes the share of the control activity or signal that is left under treatment. Low values mean little activity left, high ones much activity left. As for `CCN1CCN(Cc2ccc(NC(=O)c3ccc(C)c(/C=C/c4cnc5[nH]ccc5c4OC)c3)cc2C(F)(F)F)CC1`, the inhibition came out at 61% in test [1]; 100% in test [2]; 100% in test [3]; 17.8% in test [4]; 1.9% in [5]; 13.4% in [6]. In addition, the inhibition in test [8] is 17.4%. This compound came in with a residual activity in [7] of 0.05%.

As for `CCN1CCN(Cc2ccc(NC(=O)c3ccc(C)c(Oc4ccnc5[nH]ccc45)c3)cc2C(F)(F)F)CC1`, the inhibition result in test [9] and in [10] was “inactive” throughout. Besides, the inhibition is 20% in test [11], -0.4% in test [12] and 8.8% in test [13]. In [14], this compound came in with a residual activity of 0.2%.

With `CNc1cc(Oc2cc(C(=O)Nc3cc(N4CCN(C)CC4)cc(C(F)(F)F)c3)ccc2C)ncn1`, the results for the inhibition in [15] and in [16] were 19.4% and 34.3%, respectively.
